pIC50: −log10 of the molar value.
What was measured:
Format in all cases: cell-based
[1] = target: T1, Kir3.1/Kir3.4 (Homo sapiens) (UniProt P48549+P48544); assay: Inhibition of GTPgammaS-induced activation of GIRK1/4 (unknown origin) expressed in HEK293 cells assessed as decrease in channel current at 1 uM after 2 mins at -40 mV holding potential by automated patch-clamp electrophysiology assay
Method in brief: (§1)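 Whole-cell automated planar patch clamp on HEK-293 cells stably expressing GIRK1/4 (Kir3.1/3.4). Internal solution carries 0.9 mM GTPγS to activate channels; bath switched from 4 mM K+ to high-K+ (25 mM KCl) external, pH 7.4. Step to 60 mV, ramp to −140 mV, 100 ms at −140 mV, ~0.1 Hz; inward current read at −140 mV. After 3 min control, 1 then 10 μM for ~2 min each; K+-free solution baseline; two to three cells.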

[2] = target: T1, Kir3.1/Kir3.4 (Homo sapiens); assay: Inhibition of GTPgammaS-induced activation of GIRK1/4 (unknown origin) expressed in HEK293 cells assessed as decrease in channel current at 10 uM after 2 mins at -40 mV holding potential by automated patch-clamp electrophysiology assay; method in brief: as §1
hERG (KCNH2) [3] = target: T2, hERG (KCNH2) (Homo sapiens, UniProt Q12809); assay: Inhibition of human ERG expressed in HEK293 cells assessed as decrease in channel current at 3 uM after 3 mins at -80 mV holding potential by automated patch-clamp electrophysiology assay; conditions: HEK293 cells that express hERG
Method in brief: (§2)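 HEK-293 cells stably transfected with hERG (Kv11.1), whole-cell automated planar patch clamp. External solution 4 mM KCl, pH 7.4; internal KCl/KF/EGTA, pH 7.2. Protocol: 100 ms −40 mV reference step, 3 s at 20 mV, then 1 s at −40 mV for the outward tail current. After control, 3, 10, 30 μM cumulative, ~3 min each; amitriptyline 10 μM reference, then wash-out; two or three cells; DMSO ≤0.3% final.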

hERG (KCNH2) [4] = target: T2, hERG (KCNH2); assay: Inhibition of human ERG expressed in HEK293 cells assessed as decrease in channel current at 10 uM after 3 mins at -80 mV holding potential by automated patch-clamp electrophysiology assay; conditions: HEK293 cells that express hERG; method in brief: as §2
hERG (KCNH2) [5] = target: T2, hERG (KCNH2); assay: Inhibition of human ERG expressed in HEK293 cells assessed as decrease in channel current at 30 uM after 3 mins at -80 mV holding potential by automated patch-clamp electrophysiology assay; conditions: HEK293 cells that express hERG; method in brief: as §2
Kir3.1/Kir3.4 = target: T3, Kir3.1/Kir3.4 (Homo sapiens, UniProt P48544+P48549); assay: Inhibition of GTPgammaS-induced activation of GIRK1/4 (unknown origin) expressed in HEK293 cells assessed as decrease in channel current after 2 mins at -40 mV holding potential by automated patch-clamp electrophysiology assay
T3 sequence (P48549 whole entry): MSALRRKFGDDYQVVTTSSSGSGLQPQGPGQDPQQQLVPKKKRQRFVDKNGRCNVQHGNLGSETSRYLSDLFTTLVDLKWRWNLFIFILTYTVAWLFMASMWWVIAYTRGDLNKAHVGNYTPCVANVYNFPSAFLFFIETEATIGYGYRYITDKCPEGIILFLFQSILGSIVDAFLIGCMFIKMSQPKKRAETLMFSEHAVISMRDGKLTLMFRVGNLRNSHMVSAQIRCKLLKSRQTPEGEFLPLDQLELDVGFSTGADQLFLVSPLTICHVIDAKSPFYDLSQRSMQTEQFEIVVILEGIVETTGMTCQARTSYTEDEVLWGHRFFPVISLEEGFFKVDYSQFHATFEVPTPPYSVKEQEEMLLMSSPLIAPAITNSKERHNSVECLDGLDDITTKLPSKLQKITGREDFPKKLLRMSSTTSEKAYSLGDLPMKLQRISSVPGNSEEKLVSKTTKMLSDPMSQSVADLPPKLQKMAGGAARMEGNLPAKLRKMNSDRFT
T3 sequence (P48544 whole entry): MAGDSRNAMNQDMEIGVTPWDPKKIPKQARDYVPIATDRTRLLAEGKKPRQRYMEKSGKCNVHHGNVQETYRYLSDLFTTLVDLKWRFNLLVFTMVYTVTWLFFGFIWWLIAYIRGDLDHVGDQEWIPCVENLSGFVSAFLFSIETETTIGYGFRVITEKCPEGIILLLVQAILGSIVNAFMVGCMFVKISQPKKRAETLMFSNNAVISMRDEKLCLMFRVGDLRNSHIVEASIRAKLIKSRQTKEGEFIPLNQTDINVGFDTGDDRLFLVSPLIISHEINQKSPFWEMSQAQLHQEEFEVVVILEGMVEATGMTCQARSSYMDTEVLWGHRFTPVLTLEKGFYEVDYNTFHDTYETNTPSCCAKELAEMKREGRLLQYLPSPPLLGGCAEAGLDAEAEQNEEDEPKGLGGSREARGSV
Method in brief: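 HEK-293 cells stably expressing Kir3.1/3.4, grown in MEM with 10% FBS and zeocin, trypsinised and resuspended serum-free. Whole-cell automated planar patch clamp. Internal solution contained 0.9 mM GTPγS. Recordings began in normal external solution (4 mM K+), then switched to high-K+ external solution (25 mM KCl, pH 7.4). Each cycle: step to 60 mV for 100 ms, 500 ms ramp to −140 mV, hold at −140 mV for 100 ms, about 0.1 Hz. Inward current taken from the −140 mV segment. After a 3 min control period, compound was added in rising concentrations, about 2 min each: 1 and 10 μM for screening on 2–3 cells, or 1, 3, 10 and 30 μM on at least 5 cells for IC50. Final DMSO was 0.3% or less. Current in K+-free solution served as baseline. 1 μM propafenone was the reference.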

T2 sequence (Q12809 whole entry): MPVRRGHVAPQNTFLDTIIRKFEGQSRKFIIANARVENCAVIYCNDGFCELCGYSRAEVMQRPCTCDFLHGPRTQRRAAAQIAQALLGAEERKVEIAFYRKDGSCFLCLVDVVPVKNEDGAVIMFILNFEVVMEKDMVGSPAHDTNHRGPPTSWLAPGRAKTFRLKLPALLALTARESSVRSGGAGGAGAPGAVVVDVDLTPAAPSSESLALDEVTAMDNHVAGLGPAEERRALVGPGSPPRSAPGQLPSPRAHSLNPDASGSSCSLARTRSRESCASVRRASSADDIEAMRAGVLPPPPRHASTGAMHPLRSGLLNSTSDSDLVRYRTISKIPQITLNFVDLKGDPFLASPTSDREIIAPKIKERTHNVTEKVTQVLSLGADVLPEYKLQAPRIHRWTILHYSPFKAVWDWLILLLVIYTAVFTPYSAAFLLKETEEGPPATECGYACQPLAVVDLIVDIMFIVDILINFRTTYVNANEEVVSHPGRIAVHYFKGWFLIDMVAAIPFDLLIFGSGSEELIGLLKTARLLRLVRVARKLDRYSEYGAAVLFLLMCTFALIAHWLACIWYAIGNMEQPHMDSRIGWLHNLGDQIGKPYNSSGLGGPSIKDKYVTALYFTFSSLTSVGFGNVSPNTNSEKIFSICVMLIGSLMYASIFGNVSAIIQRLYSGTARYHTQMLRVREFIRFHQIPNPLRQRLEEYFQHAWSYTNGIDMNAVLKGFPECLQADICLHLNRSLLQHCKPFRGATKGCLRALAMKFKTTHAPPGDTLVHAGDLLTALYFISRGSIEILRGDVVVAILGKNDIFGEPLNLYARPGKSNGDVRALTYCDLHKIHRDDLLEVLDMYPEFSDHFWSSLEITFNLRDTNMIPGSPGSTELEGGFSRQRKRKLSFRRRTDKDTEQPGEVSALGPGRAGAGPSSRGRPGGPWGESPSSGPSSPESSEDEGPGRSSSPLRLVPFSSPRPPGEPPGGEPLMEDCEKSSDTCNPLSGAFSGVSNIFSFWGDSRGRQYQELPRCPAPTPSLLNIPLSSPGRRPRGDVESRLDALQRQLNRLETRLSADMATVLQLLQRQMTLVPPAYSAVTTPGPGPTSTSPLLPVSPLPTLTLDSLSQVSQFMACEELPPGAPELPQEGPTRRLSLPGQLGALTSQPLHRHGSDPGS

SMILES	inhibition [1] [%]	inhibition [2] [%]	inhibition at 0.05 h, 3 µM (hERG (KCNH2) [3]) [%]	inhibition at 0.05 h, 10 µM (hERG (KCNH2) [4]) [%]	inhibition at 0.05 h, 30 µM (hERG (KCNH2) [5]) [%]	pIC50 (Kir3.1/Kir3.4)
CCC(C)C(=O)O[C@H]1C(=O)[C@@]23CO[C@@](C)([C@H](OC(C)=O)[C@@]4(OC(C)=O)C[C@H](C)[C@H](OC(=O)c5cccnc5)[C@@H]4[C@H]2OC(C)=O)[C@@H]3[C@@H]2[C@H]1C[C@]2(C)OC(C)=O (stereo not given in full)	31	72	4	14	25	5.31
CC(=O)O[C@@H]1[C@H]2[C@@H](OC(=O)c3ccccc3)[C@@H](C)C[C@]2(OC(C)=O)[C@@H](OC(C)=O)[C@]2(C)OC[C@]13C(=O)C=C[C@H](C(C)(C)OC(C)=O)[C@@H]23	43	83	9	20	39	5.60
CC(=O)O[C@@H]1[C@H]2[C@@H](OC(=O)C(C)C)[C@@H](C)C[C@]2(OC(C)=O)[C@@H](OC(C)=O)[C@]2(C)OC[C@]13C(=O)C=C[C@H](C(C)(C)OC(C)=O)[C@@H]23 [EUPHORBIAPROLIFERIN C]	34	69	0	4	16	5.33
CC(=O)O[C@@H]1[C@H]2[C@@H](OC(=O)C(C)C)[C@@H](C)C[C@]2(OC(C)=O)[C@@H](OC(C)=O)[C@]2(C)OC[C@]13C(=O)[C@H](OC(C)=O)[C@@H]1C[C@](C)(OC(C)=O)[C@@H]1[C@@H]23	28	61	8	16	23	5.01
CCC(=O)O[C@@H]1[C@@H]2[C@@H](OC(C)=O)[C@@]34CO[C@@](C)([C@H](OC(C)=O)[C@@]2(OC(C)=O)C[C@@H]1C)[C@@H]3[C@@H](C(C)(C)OC(C)=O)C=CC4=O	24	62	5	13	18	5.17
